From PubChem BioAssay
The full list was thinned out, with hits kept by preference.
HCT116 bCat-KO = beta-catenin-lacking colon tumor cell growth suppression; HCT116 beta-catenin knockout viability, CellTiter-Glo, 60 h; hits give low values; viability, % at 10 µM; actives 1.5% (n = 140,000); AID 818;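 active = viability at or under a set limit, the compound median less 4 SD, cut at about 6% in these data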;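 also: 0% = Hyamine 1622 control at 20 µM and 100% = untreated cell control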
HCT116 PTEN-null = PTEN-deleted cell growth suppression; viability, % at 10 µM; HCT116 PTEN-null viability, CellTiter-Glo, 60 h; hits give low values; actives 1.2% (n = 140,000);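 active = viability at or below a set limit, 4 SD under the median of all tested compounds, cut at about 3.7% in these data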;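 also: PTEN knockout HCT116 line with beta catenin targeted HCT116 as companion control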
H69AR inhibit = blocks growth of human H69AR lung tumor cells; actives 6% (n = 85,000); H69AR lung tumor viability, ATP luminescence, 72 h; hits give low values; viability, % at 10 µM;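 active = viability at or below 40%; inactive = viability above 40%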;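 also: multidrug resistant small cell line overexpressing MRP-1 efflux transporter; 100% = mean luminescence of untreated control wells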
Lung fibro prol = blocks proliferation of human lung fibroblasts; LL 47 human lung fibroblast viability, ATP luminescence; hits give low values; viability, % at 10 µM; actives 1.1% (n = 85,000);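 active = viability at or below 50% in the single dose screen; inactive = viability above 50%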;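 also: compound exposure lasted 72 h before the ATP readout; 100% = median luminescence of untreated cell-only wells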
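Times – overnight cell rest, 72 h compound treatment at 37 °C · Test system – human lung fibroblast line LL 47, low passage · Amount – 1,150 cells in each well · Controls – cell-only wells, no compound · Doses – 0.1% DMSO in all compound wells · Measured by – CellTiter-Glo luminescence · Buffer or medium – IMEM plus 15% FBS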
HUVEC prolif 384 = blocks proliferation of human endothelial cells. AID 648. viability, % at 10 µM (by protocol). actives 1.1% (n = 86,000). HUVEC proliferation, CellTiter-Glo luminescence, 72 h; hits give low values;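 active = viability at or below 30%; inactive = viability above 30%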;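 also: 100% = median luminescence of DMSO-only cell control wells on each plate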
The depositor's hits bear a star; nt = not tested or not shown.

SMILES | HCT116 bCat-KO | HCT116 PTEN-null | H69AR inhibit | Lung fibro prol | HUVEC prolif 384
CCOC(=O)C1=C(c2ccccc2)Nc2ncnn2C1c1cccc(OC)c1OC (stereo not drawn) | 91.3 | 85.0 | 39.3* | 91.1 | 88.5
O=C(NC1CCCc2ccccc21)C1CCN(c2c3c(nc4ncnn24)CCC3)CC1 (stereo not drawn) | 86.5 | 97.0 | nt | nt | nt
Cc1oc(C)c2c(=O)ccc3c(c12)OC(N)=C(C#N)C3c1ccccc1 (stereo not drawn) | 83.2 | 91.6 | 91.0 | 88.5 | 62.9
COc1cccc(/C(O)=C/c2nc3ccc(C(=O)NCCc4ccc(Cl)cc4)cc3[nH]c2=O)c1 | 1.5* | 1.2* | nt | nt | nt
N#CCCn1cc(/C=N/O)c(-c2ccc(-c3ccccc3)cc2)n1 | 47.4 | 38.6 | 31.8* | 74.2 | 56.1
CC(C)OC(=O)C(C)(C)Oc1ccc(C(=O)c2ccc(Cl)cc2)cc1 | 69.9 | 64.1 | 86.6 | 89.1 | 96.1
CCc1ccc(NC(=O)Cn2c(=O)n(CCCC(=O)NCc3ccco3)c(=O)c3ccccc32)cc1 | 98.6 | 91.8 | 29.7* | 82.2 | 41.4
Cc1cccc(S(=O)(=O)N(CC(=O)Nc2ccccc2C)Cc2ccco2)c1 | 75.5 | 77.6 | 96.0 | 95.9 | 99.0
Cc1ccc2nc(C(F)(F)F)c(C#N)c(N)c2c1 | 3.6* | 4.4 | nt | nt | nt
NS(=O)(=O)c1ccc(NC(=O)N2c3ccccc3Sc3ccccc32)cc1 | 86.2 | 89.4 | nt | nt | nt
CSc1nc(N2CCN(CCO)CC2)c2sc3nc(-c4ccco4)c4c(c3c2n1)CCC4 | nt | nt | 0.8* | 98.4 | 77.0
NC(N)=N/N=C/c1ccc(OCc2ccccc2)cc1 | 1.7* | 1.8* | nt | nt | nt
COc1ccccc1C(=O)Oc1ccc2c(c1)O/C(=C\c1ccncc1)C2=O | 65.6 | 54.3 | nt | nt | nt
O=C(Nc1nc2ccc(S(=O)(=O)N3CCCC3)cc2s1)c1ccco1 | 104.7 | 105.8 | nt | nt | nt
Cc1nc2c(c(C)c1C#N)C(=O)c1ccccc1-2 | 86.3 | 90.6 | nt | nt | nt
CC(Sc1nnc(-c2cccs2)n1-c1ccccc1)C(=O)NCc1ccc2c(c1)OCO2 (stereo not drawn) | 94.8 | 94.0 | 38.8* | 103.4 | 101.9
Cc1nc2ccc(NC(=O)C3CCN(S(=O)(=O)c4cccs4)CC3)cc2s1 | 75.3 | 70.1 | 103.4 | 87.5 | 83.3
CCOC(=O)C1CCCN(C(=O)Cn2sc3nc(C)cc(C)c3c2=O)C1 (stereo not drawn) | 14.2 | 1.7* | 1.1* | 82.6 | 93.3
C=CCCCCc1nc2ccccc2c(=O)n1N | 94.7 | 98.2 | nt | nt | nt
Cc1cc(C)n(-c2nc(NC(C)(C)C)nc(NC(C)(C)C)n2)n1 | 4.6* | 11.6 | nt | nt | nt
N#Cc1c(NC(=O)c2ccccc2Cl)n(Cc2ccccc2)c2nc3ccccc3nc12 | 57.0 | 52.6 | nt | nt | nt
OC(CCCN1CCC(O)(c2ccc(Cl)cc2)CC1)c1ccc(F)cc1 (stereo not drawn) | 0.6* | 0.7* | 81.0 | 87.5 | 115.6
Cc1c(Cc2ccc3c(c2)OCO3)sc(NC(=O)C(C)(C)C)c1C#N | 46.9 | 40.3 | 38.3* | 83.6 | 84.5
COc1ccc(OC)c(NC(=O)c2c(NC(=O)CNCc3ccco3)sc3c2CCC3)c1 | 90.2 | 79.3 | 16.4* | 78.2 | 80.2
Cc1cc(NC(=O)CSCc2nc(-c3cccc(F)c3)oc2C)no1 | 97.1 | 94.4 | 91.8 | 102.6 | 91.5
SMILES | HCT116 bCat-KO | HCT116 PTEN-null | H69AR inhibit | Lung fibro prol | HUVEC prolif 384
O=C(c1cc(-c2ccncc2)nc2ccc(Br)cc12)N1CCN(c2ccccn2)CC1 | 60.1 | 63.4 | 21.9* | 93.6 | 56.6
CCCC(=O)Nc1nc2ccc(NC(=O)c3ccc(Br)o3)cc2s1 | 71.6 | 72.9 | 90.2 | 91.1 | 58.7
O=C(c1cnn2c(C(F)(F)F)cc(-c3ccccc3)nc12)N1CCCc2ccccc21 | 93.8 | 98.0 | 36.0* | 90.7 | 86.8
CC(C)SC1=NC(C)(C)C=C(/C=C/c2c(Cl)cccc2Cl)N1 | 14.3 | 13.9 | 40.4 | 83.7 | 54.3
N/C(=N\OC(=O)C1CCCCC1)c1cccc([N+](=O)[O-])c1 | 97.5 | 99.7 | nt | nt | nt
CCOc1cccc(-c2nnc3sc(-c4cc(OC)c(OC)c(OC)c4)nn23)c1 | 33.0 | 27.0 | 19.3* | 58.4 | 28.2*
C(=N\N1CCN(C2c3ccccc3-c3ccccc32)CC1)/c1ccccn1 | 92.3 | 85.6 | nt | nt | nt
CCc1nc(Nc2ccc(OC)c(OC)c2)c2nnn(Cc3ccccc3Cl)c2n1 | 51.6 | 61.6 | 55.7 | 84.2 | 26.6*
CC(C)Cn1c(SCC#N)nc2ccccc2c1=O | 86.2 | 80.8 | 101.4 | 76.5 | 103.1
COc1ccc(Cl)cc1S(=O)(=O)n1cnc2ccccc21 | 91.9 | 97.4 | 17.4* | 80.0 | 58.1
